From PubChem
STAT1 inh: inhibitors of IFN-gamma induced STAT1 signaling; inhibition, % at 5.5 µM; AID 920; 200,000 compounds, 0.35% hits; NIH 3T3 STAT1-luciferase reporter, luminescence;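 active = inhibition above a set limit, the mean inhibition across all tested compounds plus 3 SD, cut at about 34% in these data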;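 also: 0% = IFN-gamma with DMSO and 100% = IFN-gamma with 300 µM nifuroxazide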
STAT3 blocker: inhibitors of IL-6 induced STAT3 signaling | U3A cells, IL-6 STAT3-luciferase reporter, luminescence; host cell line lacks STAT1 | inhibition, % at 5.5 µM | 190,000 compounds, 0.89% hits | AID 862;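 active = inhibition above the mean inhibition across all screened compounds plus 3 SD, cut at about 44% in these data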;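 also: 0% = DMSO only wells and 100% = 100 µM nifuroxazide control wells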
APP 5'UTR act: activates APP 5'UTR luciferase reporter; 190,000 compounds, 1% hits; SH-SY5Y APP 5'UTR luciferase reporter, luminescence; zero percent = DMSO vehicle wells; activation, % at 2 µM;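 active = activation above a set limit, based on mean plus 3 SD of controls, cut at about 140% in these data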
STAT3 act: activators of IL-6 induced STAT3 signaling. U3A cells, IL-6 STAT3-luciferase reporter, luminescence; 100% = signal with IL-6 EC80 alone. activation (% of control), % at 5.6 µM. 190,000 compounds, 0.91% hits. AID 871;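 active = activation above the screen-wide mean of compound activation plus 3 SD, cut at about 130% in these data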;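 also: 0% = background luminescence of wells with medium and substrate only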
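system = STAT3-luciferase reporter U3A cells | reagent = IL-6 stimulus at 33 ng/mL final | timing = 1 h compound pre-exposure, 6 h IL-6 stimulation, 37 °C | measured by = luminescence | evaluation = % activation versus median of IL-6-stimulated wells | control set = IL-6-only wells as 100% reference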
STAT1 act: STAT1 signaling activation; NIH 3T3 STAT1-luciferase reporter, IFN-gamma, luminescence; 100% = IFN-gamma alone, no compound; activation (% of control), % at 5.5 µM; 200,000 compounds, 2.6% hits; AID 932;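 active = activation above the screen-wide mean activation plus 3 SD, cut at about 130% in these data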;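 also: raw ratio to IFN-gamma control signal so 100% means no change and 0% no light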
NF-kB expr up: raises NF-kB expression in human neuronal cells; fold change at 12.5 µM; NF-kB reporter expression; active compounds read high; 190,000 compounds, 1.6% hits; in the data active = fold change above about 3.3
Active calls of the source: *; / = not tested or not shown. An excerpt weighted towards active compounds, which were near 4.9% of everything screened.

SMILES	STAT1 inh	STAT3 blocker	APP 5'UTR act	STAT3 act	STAT1 act	NF-kB expr up
Nc1nc2ccc(C(=O)Nc3ccccc3)cc2s1	-52.0	-60.6	87.6	156.1*	147.6*	2.62
Cc1[nH]c2ccccc2c1C(=O)CSC(=S)N(C)C1CCCCC1	-7.0	8.0	12.4	96.1	106.3	0.99
CCCCCC1CC(CC(=O)Nc2ccc([N+](=O)[O-])cc2)C(=O)O1 (centres undefined)	-3.4	1.9	9.8	101.5	103.1	1.05
CC(C)(C)C(=O)Nc1cccc(-c2nc3ccccc3c(=O)o2)c1	25.8	33.0	6.0	74.5	76.5	1.48
COc1cc2c(cc1OC)C(C)N(C(=O)c1cc3c(=O)oc4ccc(C)cc4c3s1)CC2 (centres undefined)	-2.4	-5.7	17.9	104.8	102.2	0.68
O=C(/C=C/c1ccccc1)Nc1ccc2c(c1)C(=O)NC2=O	-31.1	11.1	8.2	98.2	128.9*	1.49
Cc1cc(C)nc(SCCC(=O)Nc2ccccc2Cl)n1	-7.8	14.7	10.9	90.2	105.2	1.09
CN(C)CCNC(=S)Nc1ccc(-c2nc3ccccc3[nH]2)cc1	-1.6	20.7	162.9*	88.8	101.8	3.7*
Cc1ccnc(SCC(=O)c2ccc(Br)cc2)c1C#N	-50.6	-1.2	106.8	109.2	146.1*	2.91
Cc1cc(C)n(-c2ccc(C(=O)Nc3nnc(C)s3)cc2)n1	-5.2	23.7	7.5	80.3	99.3	1.23
Cc1c(C(=O)/C=C/c2cccs2)oc2ccc(F)cc12	1.8	-50.8	-8.9	150.7*	98.3	2.59
O=[N+]([O-])c1nn(-c2ccc3c(c2)OCCO3)n(O)c1=NCc1ccccc1Cl	-52.0	0.6	32.3	103.5	146.5*	2.48
O=C(Nc1cccnc1)NC1CCCCC1	7.0	10.3	18.5	101.3	93.0	1.24
Cc1ccn2c(C(=O)c3ccc(Cl)cc3)cnc2c1	-50.0	33.7	165.0*	75.2	145.7*	2.05
Cc1cccc(C(=O)N/N=C/c2ccc3c(c2)OCO3)n1	-0.2	6.5	-5.8	96.0	100.2	1.39
CCSC1=NN2CCS(=O)(=O)N=C2S1	-7.2	5.4	4.4	99.5	103.8	1.15
COc1cccc(NC(=O)Nc2ccc3nsnc3c2)c1	-34.9	12.4	/	94.5	131.4*	1.75
CCOC(=O)c1c(C)[nH]c(C(=O)Nc2ccc(C)c(Cl)c2)c1C	-27.2	-4.0	162.6*	101.2	128.3	3.82*
CN(C)/C=N/NC(=O)c1ccc(Cl)cc1	-5.4	4.9	-6.2	98.0	104.4	1.19
c1cnc2c(OCc3nc4ccccc4[nH]3)cccc2c1	-48.5	-63.3	/	156.1*	143.5*	2.73
CC(=O)NC(c1ccc(Cl)cc1)c1c(O)ccc2ccc(O)cc12 (centres undefined)	-32.9	-11.0	-18.5	110.3	130.5*	0.67
CC(C)c1ccc(/C=C/C2=NNC(=O)CC2)cc1	-37.9	36.1	164.7*	70.5	136.3*	4.59*
O=S(=O)([N-]c1nc2ccccc2nc1-[n+]1ccc(-c2ccncc2)cc1)c1ccccc1	-31.0	-7.7	74.6	111.1	129.1*	0.82
O=C(Nc1ccc(-c2nc3cc(Cl)ccc3o2)cc1)C1CCCO1 (centres undefined)	-53.6	14.3	74.2	87.3	149.5*	2.33
Cn1c(=O)c2c(nc(NC(Cc3ccccc3)C(=O)O)n2Cc2ccccc2)n(C)c1=O (centres undefined)	-2.5	1.9	6.0	101.3	102.3	1
SMILES	STAT1 inh	STAT3 blocker	APP 5'UTR act	STAT3 act	STAT1 act	NF-kB expr up
CN(Cc1ccccc1)c1ncnc2c1cnn2-c1ccccc1	-54.4	19.1	124.3	86.7	149.5*	4.69*
Cc1[nH]c2ccccc2c1N=Nc1ccccc1C(=O)O	8.0	-41.8	4.5	135.3*	92.8	0.92
Fc1ccc(/C=C/c2nnc(-c3cccs3)o2)cc1	-32.4	26.9	82.5	79.3	128.9*	4.17*
Cc1cccc(NC(=O)Cc2noc3ccccc23)c1	-42.2	-13.1	38.3	112.8	139.7*	2
CCOC(=O)c1c(Cl)c(C)nn1-c1nc(OC)cc(OC)n1	-3.0	5.7	3.0	95.4	102.6	1.26
COc1cc(C(=O)c2nccc3cc(OC)c(OC)cc23)c([N+](=O)[O-])cc1OC	8.2	10.0	-10.5	94.6	90.8	0.96
Cc1ccc(-n2nnnc2SCC(=O)NC(C(=O)O)(c2ccccc2)c2ccccc2)cc1C	-2.6	1.2	7.9	103.5	100.7	1.49
CCSc1ccc(-c2cccc([N+](=O)[O-])c2)nn1	-45.0	-4.6	27.9	107.9	137.3*	1.05
CSc1nc2ccc(NC(=O)c3ccc(F)c(F)c3)cc2s1	-44.9	9.3	48.7	93.3	140.0*	2.39
CN(C)c1nnnn1Cc1ccc(Cl)cc1Cl	3.2	4.6	-14.2	99.1	95.9	1.23
N#Cc1nc(N2CCCCC2)nc(N2CCOCC2)n1	-2.5	15.4	-16.7	89.5	102.3	1.65
Cc1sc(NC(=O)c2cccs2)c(C(N)=O)c1C	-44.1	-14.7	56.3	115.6	140.3*	2.29
Cn1nccc1C(=O)N1CCc2c([nH]c3ccccc23)C1c1ccc(F)cc1 (centres undefined)	-1.3	-8.2	0.9	109.0	99.5	0.86
Cc1ccc(CN2CCN(/N=C\c3cccc([N+](=O)[O-])c3)CC2)cc1	1.4	8.2	0.6	94.9	97.0	0.98
COc1ccccc1NC(=O)Cn1c(CCC(=O)O)ccc1-c1ccccc1	3.7	-1.8	-19.0	104.5	94.7	0.93
Cc1cc(NCc2ccccn2)nc2ccccc12	11.5	24.5	-4.5	83.4	89.4	1.27
[O-]/C(=C(\C(=S)NCc1ccccc1)[n+]1ccccc1)c1ccc(Cl)s1	-2.7	2.1	12.4	102.3	102.4	1.01
Cc1ccc(C(=O)CC(=O)COc2ccc(Cl)cc2C)cc1	-5.8	-3.0	-1.1	101.6	105.2	0.85
COc1ccc(CN(C(=O)c2cccs2)C(C(=O)NC2CCCCC2)c2ccc3ncccc3c2)cc1 (centres undefined)	22.4	-8.2	22.3	111.8	79.4	0.51
Cc1ccc(C)c(C(=O)COc2ccc(C)nc2[N+](=O)[O-])c1	2.9	-8.4	1.4	104.3	97.4	1.24
COc1ccccc1NC(=O)c1cc(Br)ccc1Cl	-6.9	21.0	3.9	83.8	105.3	1
CCc1ccc2oc(-c3cc(N=Cc4cccc(OC)c4O)ccc3O)nc2c1	18.0	40.6	161.9*	70.2	83.7	4.16*
O=C(/C=C/c1ccccc1[N+](=O)[O-])NC1CCCC1	-19.4	13.8	8.8	95.7	118.1	1.58
